The values below come from ChEMBL document CHEMBL1125434, “Preparation and in vitro and in vivo evaluation of quinolones with selective activity against gram-positive organisms” (1992).

Broadly, the MIC is the smallest concentration in the dilution series that meets the test's criterion for growth inhibition. A higher MIC goes with weaker potency. A word on the ED50: it is the midpoint of the dose-response relation. A lower ED50 goes with an effect at a small dose.

Common to all, as to assay type: functional
One assay has as its system Streptococcus pyogenes. The assay is described as follows: In vitro minimum inhibitory concentration against Streptococcus pyogenes 930 using brain-heart infusion agar. Put shortly:
(§1)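 Overnight cultures were grown in BHI broth at 36 °C. Twofold dilutions of a 2000 µg/mL stock were made in BHI agar, giving 200–0.005 µg/mL. Plates received about 10^4 organisms and were incubated for 18 h at 36 °C. MIC was the lowest concentration with no visible growth on the plate.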

Assay [1] concerns Staphylococcus epidermidis. The assay is described as follows: In vitro minimum inhibitory concentration against Staphylococcus epidermidis 3159 using brain-heart infusion agar. In short, it runs like this: as §1
Assay [2] has as its system Pseudomonas aeruginosa. As to the kind of experiment: In vitro minimum inhibitory concentration against Pseudomonas aeruginosa K799 / WT using brain-heart infusion agar. Put shortly:
as §1

Assay [3] has as its system Pseudomonas aeruginosa. As to the kind of experiment: In vitro minimum inhibitory concentration against Pseudomonas aeruginosa A5007 using brain-heart infusion agar. Put shortly:
as §1

Another assay concerns Escherichia coli. The assay is described as follows: In vitro minimum inhibitory concentration against Escherichia coli Juhl using brain-heart infusion agar. In short, it runs like this: as §1
The test system of another assay is Enterococcus faecium. As to the kind of experiment: In vitro minimum inhibitory concentration against Enterococcus faecium ATCC 8043 using brain-heart infusion agar. Put shortly:
as §1

For another assay, the system named is Acinetobacter. As to the kind of experiment: In vitro minimum inhibitory concentration against Acinetobacter CMX 669 using brain-heart infusion agar. In short, it runs like this:
as §1

Assay [4] has as its system Staphylococcus aureus. As to the kind of experiment: In vitro minimum inhibitory concentration against Staphylococcus aureus NCTC 10649 using brain-heart infusion agar. In short, it runs like this:
as §1

Assay [5] has as its system Staphylococcus aureus. The assay is described as follows: In vitro minimum inhibitory concentration against Staphylococcus aureus A 5177 using brain-heart infusion agar. Put shortly: as §1
Another assay deals with Klebsiella aerogenes. As to the kind of experiment: In vitro minimum inhibitory concentration against Enterobacter aerogenes ATCC 13048 using brain-heart infusion agar. In short, it runs like this: as §1
In another assay the test system is Klebsiella pneumoniae. As to the kind of experiment: In vitro minimum inhibitory concentration against Klebsiella pneumoniae 8045 using brain-heart infusion agar. In short, it runs like this: as §1
In a further assay the test system is Streptococcus equinus. As to the kind of experiment: In vitro minimum inhibitory concentration against Streptococcus bovis A5169 using brain-heart infusion agar. In short, it runs like this:
as §1

The test system of another assay is Streptococcus agalactiae. The assay is described as follows: In vitro minimum inhibitory concentration against Streptococcus agalactiae CMX 508 using brain-heart infusion agar. Put shortly: as §1
The subject of assay [6] is Staphylococcus aureus. The assay is described as follows: In vitro minimum inhibitory concentration against Staphylococcus aureus ATCC 6538P using brain-heart infusion agar. In short, it runs like this: as §1
Assay [7] concerns Staphylococcus aureus. The assay is described as follows: In vitro minimum inhibitory concentration against Staphylococcus aureus CMX 553 using brain-heart infusion agar. Put shortly:
as §1

Assay [8] has as its system Staphylococcus aureus. As to the kind of experiment: In vivo antibacterial activity against Staphylococcus aureus NCTC 10649 infected mouse by subcutaneous administration. Particulars: sc. Put shortly: (§2)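 Compound was given in water or in dilute NaOH diluted with water, orally or subcutaneously. The dose was split equally between 1 and 5 h post-infection. Groups were 10 mice at ≥3 dose levels. ED50 was calculated from day-6 cumulative mortality by the trimmed Logit method.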

Assay [9] deals with Staphylococcus aureus. The assay is described as follows: In vivo antibacterial activity against Staphylococcus aureus NCTC 10649 infected mouse by oral administration. Put shortly:
as §2

Converted amounts (≈) assume the structure as drawn.

As for `CON=C1CCN(c2c(F)cc3c(=O)c(C(=O)O)cn(C4CC4)c3c2F)CC1`, the MIC with Streptococcus pyogenes is 1.56 µg/mL (≈ 3.99 µM); in [1], 0.1 µg/mL (≈ 0.256 µM); in the assay with Pseudomonas aeruginosa [2] it was above 100 µg/mL; against Pseudomonas aeruginosa [3], above 100 µg/mL; against Escherichia coli, 1.56 µg/mL (≈ 3.99 µM); in the assay with Enterococcus faecium, 1.56 µg/mL (≈ 3.99 µM). Further, the MIC with Acinetobacter is 3.1 µg/mL (≈ 7.92 µM); in the assay with Staphylococcus aureus [4] it was 0.05 µg/mL (≈ 0.128 µM); in the assay with Staphylococcus aureus [5], 0.1 µg/mL (≈ 0.256 µM); against Klebsiella aerogenes, above 100 µg/mL; with Klebsiella pneumoniae it was 3.1 µg/mL (≈ 7.92 µM); in the assay with Streptococcus equinus it was 3.1 µg/mL (≈ 7.92 µM). Also, the MIC was 1.56 µg/mL (≈ 3.99 µM) against Streptococcus agalactiae, 0.05 µg/mL (≈ 0.128 µM) against Staphylococcus aureus [6] and 0.1 µg/mL (≈ 0.256 µM) in the assay on Staphylococcus aureus [7].
Regarding `O=C(O)c1cn(-c2ccc(F)cc2F)c2cc(N3CC/C(=N/O)C3)c(F)cc2c1=O`, the MIC with Streptococcus pyogenes is 0.2 µg/mL (≈ 0.479 µM); in assay [1], below 0.05 µg/mL; with Pseudomonas aeruginosa [2], 1.56 µg/mL (≈ 3.74 µM); against Pseudomonas aeruginosa [3], 3.1 µg/mL (≈ 7.43 µM); against Escherichia coli, 0.2 µg/mL (≈ 0.479 µM); in the assay with Enterococcus faecium, 0.2 µg/mL (≈ 0.479 µM). In addition, the MIC was 0.39 µg/mL (≈ 0.934 µM) with Acinetobacter; below 0.05 µg/mL in the assay on Staphylococcus aureus [4]; below 0.05 µg/mL in the assay on Staphylococcus aureus [5]; 0.78 µg/mL (≈ 1.87 µM) with Klebsiella aerogenes; 0.2 µg/mL (≈ 0.479 µM) against Klebsiella pneumoniae; 0.39 µg/mL (≈ 0.934 µM) in the assay on Streptococcus equinus. Besides, the figures for the MIC against Streptococcus agalactiae, in the assay on Staphylococcus aureus [6] and in the assay with Staphylococcus aureus [7] were 0.2 µg/mL (≈ 0.479 µM), below 0.05 µg/mL and below 0.05 µg/mL, respectively. Moreover, the ED50 with Staphylococcus aureus [8] is 4.1 mg/kg; in the assay on Staphylococcus aureus [9] it was above 12 mg/kg.
As for `CO/N=C1\CCN(c2nc3c(cc2F)c(=O)c(C(=O)O)cn3C2CC2)C1`, the MIC in the assay with Streptococcus pyogenes turned out to be 0.78 µg/mL (≈ 2.16 µM); in assay [1], 0.1 µg/mL (≈ 0.278 µM); in the assay on Pseudomonas aeruginosa [2], 1.56 µg/mL (≈ 4.33 µM); in the assay with Pseudomonas aeruginosa [3], 3.1 µg/mL (≈ 8.6 µM); against Escherichia coli, 0.39 µg/mL (≈ 1.08 µM); in the assay with Enterococcus faecium it was 0.78 µg/mL (≈ 2.16 µM). The MIC against Acinetobacter amounted to 0.39 µg/mL (≈ 1.08 µM); against Staphylococcus aureus [4], 0.02 µg/mL (≈ 0.0555 µM); against Staphylococcus aureus [5], 0.05 µg/mL (≈ 0.139 µM); against Klebsiella aerogenes, 0.78 µg/mL (≈ 2.16 µM); against Klebsiella pneumoniae, 0.1 µg/mL (≈ 0.278 µM); against Streptococcus equinus, 1.56 µg/mL (≈ 4.33 µM). Moreover, the MIC amounted to 0.78 µg/mL (≈ 2.16 µM) with Streptococcus agalactiae, 0.02 µg/mL (≈ 0.0555 µM) against Staphylococcus aureus [6] and 0.05 µg/mL (≈ 0.139 µM) against Staphylococcus aureus [7].
In the case of `CON=C1CCN(c2cc3c(cc2F)c(=O)c(C(=O)O)cn3-c2ccc(F)cc2F)CC1`, the minimal inhibitory concentration (MIC) in the assay on Streptococcus pyogenes is 1.56 µg/mL (≈ 3.5 µM); in assay [1], 0.1 µg/mL (≈ 0.225 µM); in the assay with Pseudomonas aeruginosa [2] it was above 100 µg/mL; against Pseudomonas aeruginosa [3], above 100 µg/mL; with Escherichia coli it was 0.2 µg/mL (≈ 0.449 µM); against Enterococcus faecium, 3.1 µg/mL (≈ 6.96 µM). The MIC is 6.2 µg/mL (≈ 13.9 µM) in the assay with Acinetobacter; 0.05 µg/mL (≈ 0.112 µM) against Staphylococcus aureus [4]; 0.1 µg/mL (≈ 0.225 µM) against Staphylococcus aureus [5]; above 100 µg/mL in the assay with Klebsiella aerogenes; 3.1 µg/mL (≈ 6.96 µM) with Klebsiella pneumoniae; 6.2 µg/mL (≈ 13.9 µM) with Streptococcus equinus. The values for the MIC against Streptococcus agalactiae, in the assay with Staphylococcus aureus [6] and in the assay with Staphylococcus aureus [7] were 1.56 µg/mL (≈ 3.5 µM), 0.05 µg/mL (≈ 0.112 µM) and 0.2 µg/mL (≈ 0.449 µM), respectively. In addition, the results for the ED50 with Staphylococcus aureus [8] and in the assay with Staphylococcus aureus [9] were above 8 mg/kg and above 12 mg/kg, respectively.
As to `CO/N=C1/CCN(c2cc3c(cc2F)c(=O)c(C(=O)O)cn3-c2ccc(F)cc2F)C1`, the MIC against Streptococcus pyogenes stood at 0.39 µg/mL (≈ 0.904 µM); in [1], 0.05 µg/mL (≈ 0.116 µM); in the assay with Pseudomonas aeruginosa [2] it was 6.2 µg/mL (≈ 14.4 µM); in the assay with Pseudomonas aeruginosa [3] it was 6.2 µg/mL (≈ 14.4 µM); with Escherichia coli, 0.78 µg/mL (≈ 1.81 µM); against Enterococcus faecium, 0.39 µg/mL (≈ 0.904 µM). Moreover, the MIC was 0.78 µg/mL (≈ 1.81 µM) in the assay with Acinetobacter; 0.05 µg/mL (≈ 0.116 µM) against Staphylococcus aureus [4]; 0.05 µg/mL (≈ 0.116 µM) with Staphylococcus aureus [5]; 3.1 µg/mL (≈ 7.19 µM) in the assay with Klebsiella aerogenes; 0.78 µg/mL (≈ 1.81 µM) with Klebsiella pneumoniae; 1.56 µg/mL (≈ 3.62 µM) with Streptococcus equinus. The MIC in the assay on Streptococcus agalactiae was found to be 0.39 µg/mL (≈ 0.904 µM); against Staphylococcus aureus [6], 0.02 µg/mL (≈ 0.0464 µM); in the assay with Staphylococcus aureus [7], 0.05 µg/mL (≈ 0.116 µM).
`O=C(O)c1cn(C2CC2)c2cc(N3CCNCC3)c(F)cc2c1=O` [CIPROFLOXACIN]: the ED50 was 1.6 mg/kg with Staphylococcus aureus [8] and 15.5 mg/kg in the assay with Staphylococcus aureus [9].
For `NC1CCN(c2nc3c(cc2F)c(=O)c(C(=O)O)cn3-c2ccc(F)cc2F)C1` (stereo not given) [TOSUFLOXACIN], the MIC against Streptococcus pyogenes is 0.2 µg/mL (≈ 0.495 µM); in assay [1], 0.1 µg/mL (≈ 0.247 µM); against Pseudomonas aeruginosa [2] it was 0.78 µg/mL (≈ 1.93 µM); with Pseudomonas aeruginosa [3], 0.78 µg/mL (≈ 1.93 µM); against Escherichia coli, 0.02 µg/mL (≈ 0.0495 µM); against Enterococcus faecium it was 0.2 µg/mL (≈ 0.495 µM). Further, the MIC was found to be 0.1 µg/mL (≈ 0.247 µM) against Acinetobacter; 0.05 µg/mL (≈ 0.124 µM) in the assay with Staphylococcus aureus [5]; 0.05 µg/mL (≈ 0.124 µM) against Klebsiella aerogenes; 0.02 µg/mL (≈ 0.0495 µM) in the assay on Klebsiella pneumoniae; 0.39 µg/mL (≈ 0.965 µM) with Streptococcus equinus; 0.39 µg/mL (≈ 0.965 µM) against Streptococcus agalactiae. The MIC with Staphylococcus aureus [6] amounted to 0.02 µg/mL (≈ 0.0495 µM); against Staphylococcus aureus [7], 0.05 µg/mL (≈ 0.124 µM).
